Data set [1] deals with Staphylococcus aureus. The data set is described as follows: Potentiation of oxacillin-induced antibacterial activity against Staphylococcus aureus NRS70 assessed as oxacillin MIC at 20 uM. Type of data set: functional.
Data set [2] deals with Staphylococcus aureus. Kind of data set: Potentiation of oxacillin-induced antibacterial activity against Staphylococcus aureus MRSA252 assessed as oxacillin MIC at 20 uM (reference value: 256 ug/ml). Type of data set: functional.
Data set [3] concerns Staphylococcus aureus. Kind of data set: Growth inhibition of Staphylococcus aureus MRSA252. Type of data set: organism-based. The settings on record: in vitro. The gist of the method:
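Compound alone was two-fold serially diluted in cation-adjusted Mueller-Hinton II broth containing 2.4% DMSO. Bacteria were inoculated at 5 × 10⁵ CFU mL⁻¹ and incubated at 36 °C for 16–20 h. The MIC was read in triplicate.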

Data set [4] deals with Staphylococcus aureus. Kind of data set: Potentiation of oxacillin-induced antibacterial activity against methicillin/oxacillin/tetracycline-resistant Staphylococcus aureus NRS100 assessed as oxacillin MIC at 20 uM. Type of data set: functional. In outline: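 Oxacillin MIC measured with the synthetic potentiator held at a fixed 20 μM. Two-fold serial dilution in cation-adjusted Mueller-Hinton II broth containing 2.4% DMSO. Inoculum 5 × 10⁵ CFU mL⁻¹, incubated at 36 °C for 16–20 h. Run in triplicate.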

Data set [5] concerns Staphylococcus aureus. The data set is described as follows: Potentiation of oxacillin-induced antibacterial activity against Staphylococcus aureus MRSA252 assessed as fold reduction in oxacillin MIC at 20 uM relative to oxacillin alone. In kind it is functional.
The test system of data set [6] is Staphylococcus aureus. Kind of data set: Potentiation of oxacillin-induced antibacterial activity against Staphylococcus aureus NRS386 assessed as oxacillin MIC at 20 uM. Type of data set: functional. The settings on record: USA700 NRS386.

On to `Cc1ccc(S(=O)(=O)N(CCO)c2ccccc2CN(C)C(=O)/C=C/c2ccc(C(F)(F)F)cc2)cc1`, for which the minimum inhibitory concentration (MIC) in data set [1] is 16 µg/mL; in data set [2], 2 µg/mL; in data set [4], 4 µg/mL; in data set [6] it was 4 µg/mL. Also, in data set [3], the “growth inhibition (GI)” value is recorded as “Non-Toxic”. In data set [5], the “fold change (FC)” value came out at 128.

Take `CCc1ccc(S(=O)(=O)N(CCO)c2ccccc2CN(C)C(=O)/C=C/c2ccc(C(F)(F)F)cc2)cc1`: the minimum inhibitory concentration (MIC) was found to be 16 µg/mL in data set [1], 4 µg/mL in data set [2], 16 µg/mL in data set [4] and 8 µg/mL in data set [6]. In data set [3], the “growth inhibition (GI)” value was “Non-Toxic”. Also, in data set [5], the “fold change (FC)” value was 64.

For the compound `CN(Cc1ccccc1N(CCO)S(=O)(=O)c1ccc(F)cc1)C(=O)/C=C/c1ccc(C(F)(F)F)cc1`, the minimal inhibitory concentration (MIC) in data set [1] was 16 µg/mL; in data set [2] it was 2 µg/mL; in data set [4], 2 µg/mL; in data set [6] it was 8 µg/mL. Moreover, the “growth inhibition (GI)” value in data set [3] was “Non-Toxic”. In data set [5], the “fold change (FC)” value stood at 128.

Usually MIC stands for the smallest concentration in the dilution series that meets the test's criterion for growth inhibition.

For the origin of these results see ChEMBL document CHEMBL4368884, “Structure-activity relationship of the cinnamamide family of antibiotic potentiators for methicillin-resistant Staphylococcus aureus (MRSA)” (Medchemcomm, 2018).
